Measured values of several laboratories.
Protocols differ between the studies behind these lines. Values after ≈ are worked out from the molar mass of the structure shown.

OC1(c2ccccc2)CCN(c2nc(-c3ccccn3)nc3ccccc23)C1 (centres unmarked) — IC50 (Trypanosoma cruzi; parasite growth, imaging; U2OS; intracellular, amastigote): 3.51 µM
CCN1CCc2c(sc(N)c2C(=O)NCc2ccccc2)C1 — MIC (Mycobacterium tuberculosis; microbial growth, resazurin; H37RV): > 300 µM
N#Cc1ccccc1-c1nc(N2CCC(c3ccccn3)C2)c2ccccc2n1 (centres unmarked) — IC50 (Trypanosoma cruzi; parasite growth, imaging; U2OS; intracellular, amastigote): 5.86 µM
CCOC(=O)c1ccc(-n2c(C)cc(C)c(C#N)c2=O)cc1 — viability (HepG2; cell growth or viability, MTT; 1.56 µM, 24 h): 100%
COc1ccc(NC(=O)c2c(Nc3ccccc3)sc(C(=O)NN=Cc3ccc(Cl)cc3)c2NC(C)=O)cc1 — viability (HepG2; cell growth or viability, SRB; 0.1 µM, 48 h): 92.3%
Cc1ccc(CNC(=O)c2c(N)sc3c2CCCC3)cc1 — MIC (Mycobacterium tuberculosis; microbial growth, resazurin; H37RV): 333 µM (≈ 100 µg/mL)
Fc1cccc(Nc2nc(-c3ccccn3)nc3ccccc23)c1 — IC50 (Trypanosoma cruzi; parasite growth, imaging; U2OS; intracellular, amastigote): 1.5 µM
CCN1CCc2c(sc(N)c2C(=O)NCc2ccc(C)cc2)C1 — MIC (Mycobacterium tuberculosis; microbial growth, resazurin; H37RV): > 300 µM
COc1ccc(NC(=O)c2c(Nc3ccccc3)sc(C#N)c2NC(=O)CNc2ccc(Cl)cc2)cc1 — viability (HepG2; cell growth or viability, SRB; 1 nM, 48 h): 99.1%
Nc1sc(-c2ccccc2)cc1C(=O)NCc1ccccc1 — MIC (Mycobacterium tuberculosis; microbial growth, resazurin; H37RV): 325 µM (≈ 100 µg/mL)
COc1ccc(NC(=O)c2c(Nc3ccccc3)sc(C(=O)NN=Cc3ccc(C)cc3)c2NC(C)=O)cc1 — viability (HepG2; cell growth or viability, SRB; 10 µM, 48 h): 68.2%
CCOC(=O)c1ccc(-n2c(C)cc(/C=C/c3ccc(OC)cc3)c(C#N)c2=O)cc1 — viability (HepG2; cell growth or viability, MTT; 6.25 µM, 24 h): 96%
Oc1ccc(-c2nc(N3CCC(c4ccccn4)C3)c3ccccc3n2)cc1 (centres unmarked) — IC50 (Trypanosoma cruzi; parasite growth, imaging; U2OS; intracellular, amastigote): 1.13 µM
COc1ccc(NC(=O)c2c(Nc3ccccc3)sc(C#N)c2NC(=O)CNc2ccc([N+](=O)[O-])cc2)cc1 — viability (HepG2; cell growth or viability, SRB; 1 µM, 48 h): 68.4%
